Laboratory results reported in ChEMBL document CHEMBL3792386, “Design, Synthesis, and Biological Evaluation of Novel Selenium (Se-NSAID) Molecules as Anticancer Agents” (J Med Chem, 2016).

Experiments:
[1] = Antiproliferative activity against human DU145 cells assessed as reduction in cell viability after 72 hrs by MTT assay; assay type: functional, cell-based; settings: DU-145, 72 h
Procedure, shortened: (§1)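 3000 cells/well incubated in triplicate with serial concentrations of compound for 24, 48 or 72 h at 37 °C. MTT (5.0 mg/mL solution) added 3 h before the end. Formazan dissolved in DMSO, absorbance read at 570 and 630 nm. Viability normalised to vehicle control. IC50 from non-linear regression (variable slope), mean ± SD of triplicates.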

[2] = test system: HCT-116; test: Induction of ROS generation in human HCT116 cells at 5 uM after 6 hrs by flow cytometry (reference value: 6%); assay type: functional
[3] = Antiproliferative activity against human PANC1 cells assessed as reduction in cell viability after 72 hrs by MTT assay; assay type: functional, cell-based; settings: PANC-1, 72 h; procedure, shortened: as §1
[4] = test system: HCT-116; test: Induction of apoptosis in human HCT116 cells assessed as early apoptotic cells at 10 uM after 24 hrs by annexin V/7-ADD staining-based flow cytometry (reference value: 5.20%); assay type: functional
[5] = test system: HCT-116; test: Induction of apoptosis in human HCT116 cells assessed as live cells at 5 uM after 24 hrs by 7-ADD and caspase 3/7 activity-based flow cytometry (reference value: 92.60%); assay type: functional
[6] = test system: HCT-116; test: Induction of cell cycle arrest in human HCT116 cells assessed as accumulation at S phase at 5 uM after 24 hrs by propidium iodide staining-based flow cytometry (reference value: 48%); assay type: functional

CC(=O)Oc1ccccc1C(=O)NCC[Se]C#N
IC50 [1]: 2900 nM
Activity [2]: 13.12%
IC50 [3]: 2600 nM
Activity [4]: 32.4%
Activity [5]: 20.55%
Activity [6]: 13%
